# Where two headings read alike, the source gives them in different places.
# Columns and labels:
# SUV39H2 = SUV39H2 (Homo sapiens, UniProt Q9H5I1); experiment: SAHH-coupled assay, SUV39H2; format: biochemical
# How it was run: (§1)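 A fluorescence-based coupled assay used S-adenosyl-L-homocysteine hydrolase to follow conversion of cofactor SAM to SAH by the methyltransferase. IC50 values are the average of at least two separate experiments.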
# adrenergic α1A receptor = adrenergic α1A receptor (Rattus norvegicus, UniProt P43140); experiment: Ricerca Selectivity Panel, adrenergic α1A; format: binding
# Chain of adrenergic α1A receptor (P43140 whole entry): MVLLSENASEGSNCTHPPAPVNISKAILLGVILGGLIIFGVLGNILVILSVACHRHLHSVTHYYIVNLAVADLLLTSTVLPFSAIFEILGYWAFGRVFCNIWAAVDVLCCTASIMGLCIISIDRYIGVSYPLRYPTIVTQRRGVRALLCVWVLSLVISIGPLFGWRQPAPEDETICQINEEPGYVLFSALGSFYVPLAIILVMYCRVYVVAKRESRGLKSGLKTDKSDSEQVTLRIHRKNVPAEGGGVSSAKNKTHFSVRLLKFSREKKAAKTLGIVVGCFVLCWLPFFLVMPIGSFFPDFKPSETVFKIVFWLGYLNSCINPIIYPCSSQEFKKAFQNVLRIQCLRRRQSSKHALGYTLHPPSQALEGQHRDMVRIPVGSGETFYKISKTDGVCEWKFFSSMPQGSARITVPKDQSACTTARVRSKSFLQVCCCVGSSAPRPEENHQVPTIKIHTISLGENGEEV
# [1] = tested on: H3K9me2 levels in MDA-MB-231 cells; experiment: H3K9me2 in-cell western, MDA-MB-231; format: cell-based, human
# [2] = tested on: H3K9me2 levels in breast, prostate, colon carcinomas and normal fibroblast cells; experiment: H3K9me2 in-cell western, tumor and normal cell lines; format: cell-based, human
# M2 = M2 (Homo sapiens, UniProt P08172); experiment: M2 functional assay; format: cell-based
# Chain of M2 (P08172 whole entry): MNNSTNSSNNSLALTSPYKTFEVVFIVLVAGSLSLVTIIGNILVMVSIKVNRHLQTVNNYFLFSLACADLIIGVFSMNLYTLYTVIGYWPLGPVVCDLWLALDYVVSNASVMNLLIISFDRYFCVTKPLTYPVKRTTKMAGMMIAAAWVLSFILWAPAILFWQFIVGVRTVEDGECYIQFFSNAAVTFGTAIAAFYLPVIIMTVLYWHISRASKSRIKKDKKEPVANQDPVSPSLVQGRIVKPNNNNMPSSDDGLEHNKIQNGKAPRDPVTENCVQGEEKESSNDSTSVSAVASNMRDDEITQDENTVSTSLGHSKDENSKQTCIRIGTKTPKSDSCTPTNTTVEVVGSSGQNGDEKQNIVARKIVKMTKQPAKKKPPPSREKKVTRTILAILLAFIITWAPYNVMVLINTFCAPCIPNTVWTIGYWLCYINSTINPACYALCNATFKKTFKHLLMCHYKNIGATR
# [3] = tested on: HSC1-EF1α-EGFP-Puromycin retrovirus in J1 mES cells; experiment: Reactivation of silent EGFP retrovirus vector, flow cytometry; format: cell-based, mouse
# [4] = tested on: H3K9me2 levels in MCF7 cells; experiment: H3K9me2 inhibition, MCF7; format: cell-based; conditions: Homo sapiens, MCF7, read-out: IC90 for H3K9me2 inhibition
# [5] = Solution stability by 1H NMR and LC-MS; format: physicochemical; conditions: 10 mM in deuterated DMSO and deuterated H2O (90:10), room temperature, 4 weeks
# panel of 24 kinases = experiment: Kinase selectivity panel; format: biochemical; conditions: at 1 μM; 24 kinases
# MCF7 cells = experiment: Clonogenicity assay, MCF7; format: cell-based, human
# SETD8 = biological target: T1, SETD8 (Homo sapiens, UniProt Q9NQR1); experiment: SAHH-coupled assay, SETD8; format: biochemical
# T1 sequence (Q9NQR1 1-393): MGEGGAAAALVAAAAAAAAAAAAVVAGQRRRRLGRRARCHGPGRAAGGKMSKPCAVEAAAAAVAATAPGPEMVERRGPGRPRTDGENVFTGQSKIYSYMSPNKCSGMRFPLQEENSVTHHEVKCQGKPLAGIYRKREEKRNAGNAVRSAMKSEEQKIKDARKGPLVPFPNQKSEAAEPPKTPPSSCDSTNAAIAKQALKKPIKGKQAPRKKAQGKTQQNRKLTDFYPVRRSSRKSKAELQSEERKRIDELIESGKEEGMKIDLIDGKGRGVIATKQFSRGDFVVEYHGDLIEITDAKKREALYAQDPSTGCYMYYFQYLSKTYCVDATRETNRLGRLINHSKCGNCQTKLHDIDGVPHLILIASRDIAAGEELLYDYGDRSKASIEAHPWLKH
# How it was run: as §1
# JMJD2E = JMJD2E (Homo sapiens, UniProt B2RXH2); experiment: Alphascreen assay, JMJD2E; format: biochemical
# Chain of JMJD2E (B2RXH2 whole entry): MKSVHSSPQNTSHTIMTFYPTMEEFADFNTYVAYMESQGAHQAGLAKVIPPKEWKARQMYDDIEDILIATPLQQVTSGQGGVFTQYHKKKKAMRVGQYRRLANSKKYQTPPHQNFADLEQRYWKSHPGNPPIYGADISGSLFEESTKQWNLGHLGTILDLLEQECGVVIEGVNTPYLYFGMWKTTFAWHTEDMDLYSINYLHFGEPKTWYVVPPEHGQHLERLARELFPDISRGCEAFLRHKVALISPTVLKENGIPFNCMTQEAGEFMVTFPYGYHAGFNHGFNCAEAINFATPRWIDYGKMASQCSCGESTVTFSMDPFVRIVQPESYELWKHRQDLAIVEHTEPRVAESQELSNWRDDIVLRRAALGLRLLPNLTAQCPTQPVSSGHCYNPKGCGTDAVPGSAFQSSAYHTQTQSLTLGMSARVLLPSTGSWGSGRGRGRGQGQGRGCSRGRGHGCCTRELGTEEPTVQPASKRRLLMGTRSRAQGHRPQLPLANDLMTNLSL
# MDA-MB-231 cells = experiment: Clonogenicity assay, MDA-MB-231; format: cell-based, human
# G9a [6] = biological target: T2, G9a (Homo sapiens, UniProt Q96KQ7); experiment: Endoproteinase-coupled microfluidic capillary electrophoresis; format: biochemical
# T2 sequence (Q96KQ7 1-1210): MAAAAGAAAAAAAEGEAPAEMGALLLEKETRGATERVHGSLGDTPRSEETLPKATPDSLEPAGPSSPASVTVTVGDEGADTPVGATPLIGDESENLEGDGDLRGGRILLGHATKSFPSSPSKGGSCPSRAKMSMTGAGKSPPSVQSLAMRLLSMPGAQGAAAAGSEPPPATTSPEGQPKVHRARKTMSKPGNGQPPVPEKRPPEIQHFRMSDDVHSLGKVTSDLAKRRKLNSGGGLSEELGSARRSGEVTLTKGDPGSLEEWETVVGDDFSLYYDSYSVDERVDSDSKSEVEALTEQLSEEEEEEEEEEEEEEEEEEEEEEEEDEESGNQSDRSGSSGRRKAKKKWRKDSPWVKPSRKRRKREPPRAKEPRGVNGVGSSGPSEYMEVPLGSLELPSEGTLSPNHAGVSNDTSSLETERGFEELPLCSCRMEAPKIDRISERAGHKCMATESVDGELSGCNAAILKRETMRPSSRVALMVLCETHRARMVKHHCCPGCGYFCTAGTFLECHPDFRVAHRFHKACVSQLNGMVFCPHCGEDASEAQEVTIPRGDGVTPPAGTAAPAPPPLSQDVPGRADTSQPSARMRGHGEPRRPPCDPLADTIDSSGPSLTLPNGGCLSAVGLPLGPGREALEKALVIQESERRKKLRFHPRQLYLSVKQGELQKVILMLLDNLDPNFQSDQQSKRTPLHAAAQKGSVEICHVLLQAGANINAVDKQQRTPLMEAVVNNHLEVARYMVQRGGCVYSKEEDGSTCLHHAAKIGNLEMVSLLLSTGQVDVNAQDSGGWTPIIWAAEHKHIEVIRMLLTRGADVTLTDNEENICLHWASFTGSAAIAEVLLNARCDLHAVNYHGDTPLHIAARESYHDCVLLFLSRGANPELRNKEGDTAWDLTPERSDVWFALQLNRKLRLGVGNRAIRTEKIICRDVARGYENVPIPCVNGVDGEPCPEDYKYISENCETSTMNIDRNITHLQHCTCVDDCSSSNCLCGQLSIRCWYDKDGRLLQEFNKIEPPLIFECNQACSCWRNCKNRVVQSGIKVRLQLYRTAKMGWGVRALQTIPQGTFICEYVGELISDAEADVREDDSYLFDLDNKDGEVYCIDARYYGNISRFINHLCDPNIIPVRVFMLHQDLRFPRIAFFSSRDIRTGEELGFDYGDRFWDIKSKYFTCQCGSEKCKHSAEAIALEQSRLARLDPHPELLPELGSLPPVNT
# G9a [7] = biological target: T2, G9a; experiment: Surface plasmon resonance; format: binding; conditions: SPR
# [8] = tested on: retrovirus long terminal repeat and MAGEA2 promoter in mES cells; experiment: Bisulfite sequencing DNA methylation in mES cells; format: cell-based, mouse; conditions: after 10 d of treatment
# How it was run: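 J1 mouse ES cells were grown on 0.1% gelatin in DMEM with 15% ES-qualified FBS, 4 mM L-glutamine, 0.1 mM nonessential amino acids, 1 mM pyruvate, 0.55 mM 2-mercaptoethanol and LIF. They carried a silenced HSC1 retroviral EGFP-puromycin reporter driven by the EF1a promoter.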
# Chain of SUV39H2 (Q9H5I1 whole entry, species assumed): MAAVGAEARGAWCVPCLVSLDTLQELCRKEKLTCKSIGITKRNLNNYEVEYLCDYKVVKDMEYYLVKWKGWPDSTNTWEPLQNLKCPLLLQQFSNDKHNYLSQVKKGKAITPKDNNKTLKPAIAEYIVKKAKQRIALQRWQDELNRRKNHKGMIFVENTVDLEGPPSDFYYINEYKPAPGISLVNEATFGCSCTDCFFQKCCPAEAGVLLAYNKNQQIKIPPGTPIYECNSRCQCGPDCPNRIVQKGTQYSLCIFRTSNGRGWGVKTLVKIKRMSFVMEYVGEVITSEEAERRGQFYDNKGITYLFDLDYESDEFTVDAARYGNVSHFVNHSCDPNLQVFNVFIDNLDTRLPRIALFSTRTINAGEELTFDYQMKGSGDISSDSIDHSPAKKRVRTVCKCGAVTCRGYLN
compound,measurement,setting,value
COc1cc2c(NC3CCN(C(C)C)CC3)nc(C3CCCCC3)nc2cc1OCCCN1CCCC1 [UNC0638],IC50,SUV39H2,> 10000 nM
same,IC50,SUV39H2; SAHH-coupled assay,inactive
same,inhibition at 1 µM,adrenergic α1A receptor,90%
same,IC90,"[1]; Homo sapiens, MDA-MB-231, read-out: IC90 for reduction of H3K9me2 levels",250 nM
same,cellular H3K9me2 levels after 4 d,"[1]; MDA-MB-231 cells, 250 or 500 nM",equal or very close to those of G9a and GLP knockdown cells
same,IC50,"[1]; read-out: IC50 for reduction of H3K9me2 levels, MDA-MB-231 cells, 48 h exposure, in-cell western",80 nM
same,IC50,"[2]; Homo sapiens, Fibroblast, read-out: potency in reducing H3K9me2 levels",48 to 238 nM
same,reduction of H3K9me2 levels,"[2]; at 250 nM, variety of cell lines",60–80%
same,IC50,M2,480 ± 10 nM
same,"EGFP+ cells, maximal level","[3]; day 10, UNC0638 100, 250 or 500 nM, untreated 36%",63%
same,EGFP+ cells,[3]; day 12,75%
same,IC90,[4],320 nM
same,stability in solution,[5],stable
same,inhibition,panel of 24 kinases,< 10%
same,clonogenicity,MCF7 cells,marked concentration-dependent reduction of clonogenicity
same,IC50,SETD8,> 10000 nM
same,IC50,SETD8; SAHH-coupled assay,inactive
same,IC50,JMJD2E,4500 nM
same,clonogenicity,MDA-MB-231 cells,much less effect
same,mechanism of action versus peptide substrate,G9a [6]; Km of the peptide increased linearly with UNC0638 concentration,competitive with the peptide substrate
same,mechanism of action versus cofactor SAM,G9a [6]; apparent Km of SAM remained constant,noncompetitive with cofactor SAM
same,disassociation rate (kd),G9a [7],0.057 s⁻¹
same,DNA methylation of retrovirus LTR and MAGEA2 promoter,[8],induced DNA hypomethylation in a concentration-dependent manner
